The source made the active and inactive calls. No cut-off for these calls is given here.
Columns and labels:
Human alphaherpesvirus 2 = assay: Antiviral activity against HSV 2 infected in African green monkey Vero cells assessed as reduction in plaque formation incubated for 36 hrs by crystal violet staining based assay; format: functional, organism-based; details: Human alphaherpesvirus 2, Vero, 36 h; read-out: EC50
How it was run: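 Plaque reduction in Vero cells: virus adsorbed 60 min, then compound added in a carboxymethylcellulose overlay. Plaques counted after 36 h by crystal violet staining.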

Human gammaherpesvirus 4 = assay: Antiviral activity against EBV infected in human AKATA cells assessed as reduction in IgG-induced lytic virus replication measured at 48 hrs post-lytic induction by qRT-PCR analysis; format: functional, organism-based; details: human gammaherpesvirus 4, 48 h; read-out: EC50
[1] = Antiviral activity against Mouse Cytomegalovirus Smith (ATCC VR-1399) infected in mouse MEF cells assessed as reduction in plaque formation measured after 3 days by crystal violet staining based assay; format: functional, cell-based, Murine cytomegalovirus (strain Smith); details: Murid betaherpesvirus 1, ATCC VR-1399, MEF, 72 h; read-out: EC50
How it was run: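 Plaque reduction with MCMV Smith in mouse embryonic fibroblasts, with compound in a carboxymethylcellulose overlay. Assay ended at 3 days and plaques counted after crystal violet staining.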

Human betaherpesvirus 5 [2] = assay: (§1) Antiviral activity against pp28-luciferase expressing HCMV Towne infected in human HFF cells assessed as reduction in viral replication treated with compound at 24 hrs post viral infection at MOI of 1 PFU/cell and measured after 3 days by luciferase reporter gene assay; format: functional, organism-based; details: strain Towne
How it was run: (§2)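 Time-of-addition in HFFs infected with HCMV Towne (MOI 1). Add-on: compound added at 0, 6, 24 or 48 hpi. Removal: compound added right after infection and washed out after 0, 6, 24 or 48 h. Luciferase read at 72 hpi.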

Human betaherpesvirus 5 [3] = assay: as §1, with “immediately after” for “at 24 hrs post”, “PFU/cell followed by compound washout after 6 hrs” for “PFU/cell”; format: functional; details: strain Towne; how it was run: as §2
Human betaherpesvirus 5 [4] = assay: Antiviral activity against HCMV Towne infected in human HFF cells assessed as reduction in viral entry into host cell by measuring nuclear localization of pp65 at 5 uM treated with compound for 24 hrs followed by viral infection at MOI of 0.01 to 1 PFU/cell measured at 2 hrs post infection by immunofluorescence microscopy; format: functional, organism-based; details: strain Towne
How it was run: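 HFFs on chamber slides pretreated 24 h with compound diluted in serum-free medium, then infected with HCMV Towne for 2 h. Heparin 30 μM as positive entry-block control. Cells methanol-fixed, then stained with anti-pp65 (1:50) and rhodamine anti-mouse IgG, with DAPI. Nuclear pp65 viewed by fluorescence microscopy at 40x; repeated three times.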

Human betaherpesvirus 5 [5] = assay: Antiviral activity against HCMV Towne infected in human HFF cells assessed as reduction in viral DNA replication at 5 uM treated with compound following viral infection at MOI of 0.1 PFU/cell by US17 real time PCR analysis; format: functional, organism-based; details: strain Towne
How it was run: (§3)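 At set time points supernatants were harvested and cells lysed for DNA. Cell-associated viral DNA and supernatant viral DNA quantified by real-time PCR targeting a 151-bp conserved US17 region.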

Human betaherpesvirus 5 [6] = assay: Antiviral activity against HCMV Towne infected in human HFF cells assessed as reduction in viral DNA yields in the supernatant at 5 uM treated with compound following viral infection at MOI of 0.1 PFU/cell by US17 real time PCR analysis; format: functional, organism-based; details: strain Towne; how it was run: as §3
HFF = assay: Cytotoxicity against human HFF cells assessed as reduction in cell viability incubated for 72 hrs or 10 days by MTT assay; format: cell-based
How it was run: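 MTT assay on uninfected cells exposed to compound for 72 h or 8–10 days, matching the antiviral assay durations. MTT (5 mg/mL stock in PBS) added, then 2–3 h at 37 °C. Formazan absorbance read at 560 nm.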

Question: Which results are given for Nc1nc2c(ncn2COC(CO)CO)c(=O)[nH]1 [GANCICLOVIR]?
Answer: EC50 (Human alphaherpesvirus 2): 0.58 µM; EC50 (Human gammaherpesvirus 4): 5.2 µM; EC50 [1]: 0.96 µM; Activity (Human betaherpesvirus 5 [2]): inactive; Activity (Human betaherpesvirus 5 [3]): Active; Activity (Human betaherpesvirus 5 [4]): inactive; Activity (Human betaherpesvirus 5 [5]): Active; Activity (Human betaherpesvirus 5 [6]): Active

Question: For Nc1nc(O)c2ncn(COC(CO)CO)c2n1 [GANCICLOVIR], which CC50 (HFF) is on record?
Answer: > 200 µM
